Sampled rows, rich in hits. Any-hit rate of the full collection: about 3.5%.
FXIa inh 1536 – human FXIa protease inhibitors, primary screen, biochemical, 1536-well. Coagulation factor XI (Homo sapiens), P03951. purified FXIa, Boc-Glu-Ala-Arg-AMC fluorogenic substrate. inhibition, % at 5 µM. 0.14% of 220,000 active;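 active = inhibition of at least 40%; inactive = inhibition below 40%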;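 also: fluorescence of freed AMC excited at 355 nm; 0% = enzyme without compound and 100% = no enzyme blank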
FXIIa inh – human FXIIa protease inhibitors, primary screen, biochemical, 1536-well; purified FXIIa, Boc-QGR-AMC fluorogenic substrate, 2 h; AID 800, 2007; 0.3% of 220,000 active; inhibition, % at 5 µM; in the data active = inhibition above about 40%;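 also: 0% = enzyme with no compound and 100% = blank without enzyme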
STAT3 activator – IL-6 driven STAT3 reporter potentiators, primary screen, U3A cells, luciferase, luminescence, MLSCN library | IL-6 STAT3-luciferase reporter; 100% = signal with IL-6 EC80 alone | 0.91% of 190,000 active | activation (% of control), % at 5.6 µM;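 active = activation above the screen-wide mean of compound activation plus 3 SD, cut at about 130% in these data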;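 also: 0% = background luminescence of wells with medium and substrate only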
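Material: STAT3-luciferase reporter U3A cells. Controls: IL-6-treated wells, 100% activation. Read-out: % activation versus median of IL-6-stimulated wells. Probe or stimulus: IL-6 stimulus at 33 ng/mL final. Timing: compound 1 h, then IL-6 6 h at 37 °C. Signal: reporter luminescence signal.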
AHR act – AHR activators, primary screen, cell-based, luminescence, luciferase reporter, human; 2.5% of 320,000 active; AHR-responsive luciferase reporter cells; activation, % at 5 µM; in the data active = activation above about 47%;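 also: 0% = vehicle wells and 100% = reference agonist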
Thrombin inh – human alpha-thrombin inhibitors, primary screen, counter-screen for coagulation protease inhibitor project, biochemical, 1536-well, fluorogenic AMC substrate; Boc-VPR-AMC fluorogenic substrate cleavage; inhibition, % at 5 µM; 0.26% of 220,000 active; AID 1046, 2008;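 active = inhibition at or above 40%; inactive = inhibition below 40%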;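 also: 0% = enzyme with no compound and 100% = wells without enzyme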
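Material: human alpha-thrombin protein; Also added: Boc-VPR-AMC substrate, 15 µM final; Timing: enzyme reaction carried out at room temperature; Signal: fluorescence, ex 355 nm, em 460 nm; Measure: % inhibition of thrombin; Controls: enzyme without compound as high, wells lacking enzyme as low.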
KLK5 inh – human KLK5 protease inhibitors, primary screen, biochemical, 1536-well. 0.59% of 210,000 active. Kallikrein-5 (Homo sapiens), Q9Y337. recombinant hK5, fluorogenic AMC substrate cleavage. inhibition, % at 5 µM;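 active = inhibition of 40% or more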;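 also: 0% = enzyme controls without compound and 100% = no-enzyme blanks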
Target sequence (Q9Y337 67-293 limits assumed): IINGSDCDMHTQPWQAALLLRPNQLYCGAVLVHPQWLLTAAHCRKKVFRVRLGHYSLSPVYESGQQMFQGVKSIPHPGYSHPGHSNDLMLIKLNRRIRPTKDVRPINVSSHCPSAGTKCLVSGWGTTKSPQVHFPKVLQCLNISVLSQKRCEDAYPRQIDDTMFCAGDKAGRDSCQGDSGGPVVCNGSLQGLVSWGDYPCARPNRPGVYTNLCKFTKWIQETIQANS
The depositor's hits bear a star; · = no result shown.

SMILES	FXIa inh 1536	FXIIa inh	STAT3 activator	AHR act	Thrombin inh	KLK5 inh
O=C1Nc2ccccc2C(=O)N2C[C@@H](O)C[C@H]12	·	·	·	0	·	·
Cc1c(C(=O)Nc2nc(-c3ccccn3)cs2)oc2ccccc12	·	·	·	64*	·	·
Cc1nc(N2CCN(c3ccccc3)CC2)nc2c1C(=O)CC(c1ccccc1)C2 (stereo unspecified)	3	13	93	2	-2	8
CC(=O)c1c(C)nc(-c2ccccc2)nc1NC(=O)C(C)C	-1	13	102	15	4	4
CCCNC(=O)C1(CC2CC(c3ccccc3)=NO2)CCN(C(=O)CCCCCBr)CC1 (stereo unspecified)	·	·	·	-1	·	·
O=C(Nc1ncc2c(n1)-c1ccccc1CC2)c1cccs1	-1	13	89	63*	-2	2
Cc1cc(C(=O)N/N=C/c2cccc([N+](=O)[O-])c2)c(C)o1	-5	9	89	72*	-7	19
COc1ccc(S(=O)(=O)N2CCCC(N(C)CCc3ccccc3)C2)cc1OC (stereo unspecified)	·	·	·	3	·	·
Cc1cccc(/C(N)=N/OC(=O)c2cccc3ccccc23)c1	·	·	·	73*	·	·
CCN1CCc2nc3ccccc3c(C(=O)Nc3ccc(NC(C)=O)cc3)c2C1	5	9	·	8	-4	-6
O=C(CSc1ccc(Br)cc1)Nc1ccccc1N1CCOCC1	·	·	·	0	·	·
COc1ccc(OC)c(CNC(=O)CCCc2cn(C)c3ccccc23)c1	7	13	114	71*	-1	-7
CC1(c2cccc(Br)c2)NC(=O)N(CC(=O)N2CCc3ccccc32)C1=O (stereo unspecified)	·	·	·	0	·	·
Clc1ccc(OCc2cn3cccnc3n2)c2ncccc12	-5	9	107	·	-3	-6
Fc1ccc(-c2nc3nc4ccccc4nc3n2Cc2ccco2)cc1	-11	-21	101	38	-6	-2
Cc1ccc(NC(=O)C(C)N2CCCC2)cc1Cl (stereo unspecified)	-3	1	109	1	1	-8
COc1ccc(Cl)c2c1[nH]c1nc(SCc3ccccn3)nnc12	0	16	120	59*	5	-18
COc1cc(/C=C2/NC(=O)NC2=O)cc(Br)c1OCc1cccc(C(=O)O)c1	-1	·	103	2	1	1
Cc1ccc2cccc(NS(=O)(=O)c3ccccc3)c2n1	·	·	·	71*	·	·
O=C(N/N=C/c1cn(Cc2ccccc2)c2ccccc12)c1ccncc1	-1	5	78	24	2	-4
Cn1c(CSCCOc2ccccc2)n[nH]c1=S	-9	0	·	0	-5	53*
O=C(/C=C/c1ccccc1F)c1cccc([N+](=O)[O-])c1	5	19	114	58*	4	-10
Cn1c(=O)c2c(nc(SCCN3CCOCC3)n2Cc2ccc(F)cc2)n(C)c1=O	16	6	118	4	10	52*
Cc1c(Cl)ccc2c(C(=O)NCCN3CCCCC3)cc(-c3ccccn3)nc12	8	21	134*	20	8	17
O=C(O)CCNc1nc(-c2ccccc2)nc2ccccc12	-5	6	100	15	-4	10
SMILES	FXIa inh 1536	FXIIa inh	STAT3 activator	AHR act	Thrombin inh	KLK5 inh
CCN(CC(=O)Nc1cc(Cl)ccc1C)C(=O)c1nc2nc(C)cc(C)n2n1	·	·	·	4	·	·
COC(=O)[C@@]12CCCCN1[C@H](c1ccc(-c3ccc4c(c3)OCO4)cc1)[C@H]1C(=O)N(C)C(=O)[C@H]12	·	·	·	-1	·	·
O=C(Cc1cccc(C(F)(F)F)c1)N1CCCC1	·	·	·	0	·	·
Cc1ccc(C(C)(C)C)c(OCCCn2ccnc2)c1	12	15	97	48*	3	-7
CC(NC(=O)COC(=O)C1CCN(c2ccc(C(F)(F)F)cn2)CC1)c1ccc(F)cc1 (stereo unspecified)	·	·	·	-1	·	·
CCNC(=S)N1N=C2c3ccccc3CCC2C1c1ccc(F)cc1 (stereo unspecified)	5	9	·	51*	-2	-9
O=C1NC2=C(CCc3ccccc32)C(c2ccc(Br)cc2)N1 (stereo unspecified)	4	10	101	61*	-1	5
Cc1ccc(S(=O)(=O)Cc2cc(F)c([N+](=O)[O-])cc2[N+](=O)[O-])cc1	·	·	·	3	·	·
Cc1ccc(S(=O)(=O)N(C)CC(=O)Nc2ccccc2)cc1	15	23	100	0	14	53*
COc1cccc(/C(O)=C2/C(=O)C(=O)N(CCN3CCOCC3)C2c2cccnc2)c1 (stereo unspecified)	11	14	96	0	-2	-6
COCCCn1c(SCC(=O)N2CCc3ccccc32)nnc1-c1ccoc1C	·	·	136*	18	·	·
Cc1occc1C(=O)NNC(=O)c1ccccc1C(=O)O	-6	0	110	-1	-5	-7
COc1ccccc1CN(C)C(=O)c1cc(-c2cc(OC)c(OC)c(OC)c2)nc2ccccc12	·	·	·	32	·	·
CCOC(=O)c1[nH]c2cc3c(cc2c1NC(=O)CN1CCCC1)OCO3	10	3	·	58*	-1	1
O=C(O)c1ccc(NC2=C(Cl)C(=O)c3ccccc3C2=O)cc1	14	43*	·	12	23	81*
NNc1nc2c(Cl)c(Cl)ccc2s1	6	14	125	84*	2	-19
COc1cc(CNc2ccc(N3CCCC3)cc2)ccc1OCc1ccccc1F	7	11	127	6	-10	-12
CCC(=O)C1=C(N2CCCC2)CC(C)(C)CC1=O	3	27	100	5	11	47*
CCCC(C)C(=O)Nc1nc(C)c(-c2csc(Nc3cc(OC)ccc3OC)n2)s1 (stereo unspecified)	-6	-2	95	74*	-3	·
O=C(CSc1ccc(-c2cccnc2)nn1)Nc1ccc(F)cc1F	·	·	·	65*	·	·
Cc1ccc(S(=O)(=O)Nc2ccccc2C(=O)N2CCCCC2)cc1	·	·	·	-2	·	·
O=C(O)c1c(C(=O)N2N=C3/C(=C/c4ccccc4)CCCC3C2c2ccccc2)cccc1[N+](=O)[O-] (stereo unspecified)	-5	1	118	78*	-13	-7
O=C(Nc1ccc(-c2nc3ccccc3s2)cc1)C1=COCCO1	2	7	55	50*	-9	-20
Cc1nn(-c2ccccc2)c(Cl)c1CN(C(=O)CCl)c1ccc(Cl)cc1	8	17	101	1	19	45*
O=C(CSC1=Nc2ccccc2C2CC=NN12)Nc1ccc(F)c(F)c1F (stereo unspecified)	·	·	·	51*	·	·
CC1CCN(CC(=O)n2c3c(c4ccccc42)CCCC3)CC1	-5	10	116	50*	-3	-7
CCC(CC)c1nnc(NC(=O)Oc2ccccc2)s1	30	43*	98	3	2	2
COc1ccc(C(=O)N/C(=C\c2cn(S(=O)(=O)N(C)C)c3ccccc23)C(=O)NC(C)C)cc1	-3	6	100	1	-4	·
CCN(CC)c1ccc(/C=N/NC(=O)CNC(=O)c2ccccn2)cc1	-7	2	96	60*	-3	-11
